The text below walks through data of PubChem BioAssay.

A short description of experiment [1]: inhibitors of TNFa-induced NFkB p65 translocation, primary screen, imaging, HUVEC, MLSMR starter and 10KST1 sets (AID 438;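 active means inhibition above 20% together with a positive visual image hit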;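 further: compound added about 3h40 before a 20 min TNFalpha stimulation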;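 on inhibition: signal is the nuclear over cytoplasmic p65 intensity ratio per well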). Conditions: HUVEC TNFa-induced p65 nuclear translocation; cell count: measured here: nuclei count (cytotoxicity indicator), at 2.08 µM; inhibition: at 2 µM, stronger effect = higher value, 0% TNFa-plus-vehicle, 100% no-TNFa wells.
A short description of experiment [2]: reduction of polyQ htt aggregates in cells – imaging, exon1htt(103Q)mCFP cells, high-content imaging, primary screen (AID 483;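 active means visual image review flags a hit and inhibition of aggregation exceeds 20%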;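 further: compound exposure lasted 3 days before fixation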;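 on nuclei count: percent of the per-plate median nuclei count of sample wells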). The note with it: exon1htt(103Q)mCFP cell line, aggregate imaging, at 2 µM; inhibition of aggregation: stronger effect = higher value; nuclei count: measured here: cell count, toxicity.
Experiment [3] can be described thus: endothelial E-selectin expression blockers – imaging, HUVEC, immunofluorescence, MLSMR starter and 10KST1 sets, primary screen (AID 487;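 active means visually confirmed hit in the image check and inhibition above 20%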;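 on inhibition: signal is fraction of cell area covered by stained E-selectin grains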;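 on nuclei count: 100% = median nuclei count of all wells on the same plate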). Conditions: HUVEC TNFalpha-induced E-selectin immunofluorescence imaging, at 2 µM; inhibition: stronger effect = higher value; nuclei count: measured here: cell number, toxicity.
Experiment [4] concerns the target Voltage-gated potassium channel subunit beta-2 (Rattus norvegicus) (UniProt P62483). The experiment in a line: inhibitors of rat Kvbeta2 reductase activity – biochemical, NADPH fluorescence, primary screen (AID 622;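 active means fluorescence slope higher than the sample average by over 3 SD, cut at about -0.22 in these data, passing the limit was not always enough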;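 further: slope of raw intensity against log time taken from 70 to 1610 s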). The note with it: recombinant KvBeta, 4-cyanobenzaldehyde reduction, at 10 µM, stronger effect = higher value.
Experiment [5] shares this target. The experiment in a line: enhancers of rat Kvbeta2 NADPH turnover – biochemical, NADPH fluorescence, primary screen (AID 623;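 active means NADPH fluorescence slope more negative than the mean of all samples by about 3 SD, 99.7% confidence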;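 further: fluorescence intensity change per second fitted from 20 to 320 s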). Conditions: Recombinant KvBeta, NADPH fluorescence decrease slope, 10 min; at 10 µM; stronger effect = lower value.
Experiment [6] addresses Muscarinic acetylcholine receptor M4 (Homo sapiens) (UniProt P08173). The experiment in a line: M4-linked GIRK flux change, two-sided – cell-based, HEK293 M4/GIRK, thallium flux, BTC-AM, M4 allosteric agonist project, primary screen (AID 625;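 active means fluorescence slope after compound addition differing from the mean of all tested samples at 99.7% confidence, mostly higher but some lower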;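 further: thallium influx through GIRK channels coupled to M4 in HEK293 cells with BTC-AM dye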). Conditions: at 10 µM, actives lie on both sides. The method in brief:
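System: HEK293 cells with M4 receptor and GIRK channels | Incubation: Cells overnight at 37 °C, BTC-AM loading 1 h, reads 2 min total | Technique: Kinetic BTC-AM fluorescence sampled at 1 Hz, 10 s pre-addition baseline | Measure: Post-addition slope, 15–24 s, of baseline-normalized fluorescence | Control set: Carbachol positive, DMSO negative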

The nature of experiment [7]: blockers of RIG-like receptor reporter activation – cell-based, Sendai virus stimulus, luciferase, 10K MLSCN set, TLR/RLR signaling modifier project, primary screen (AID 602276).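 Further: firefly luciferase from ISG56 promoter only with Renilla not read in this screen; 0% = Sendai virus plus DMSO and 100% = medium plus DMSO without virus.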 Conditions: HEK293 RL24 IRF3 luciferase reporter, at 10 µM, stronger effect = higher value. On the technique in general: A reporter such as luciferase makes a cellular process visible.
The nature of experiment [8]: TLR3 IRF3 reporter activation blockers – cell-based, poly I:C stimulus, luciferase, 10K MLSCN set, primary screen (AID 602277;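 active means inhibition of the reporter signal at or above 50%; inactive means inhibition below 50%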). Conditions: HEK293-TLR3 RL24 IRF3 luciferase reporter, at 10 µM, stronger effect = higher value.

The source made the active and inactive calls.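 How the source made its calls, unless noted: active means inhibition at or above 50% at 10 µM; inactive means inhibition below 50%.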

Muscarinic acetylcholine receptor M4 (Homo sapiens), sequence (P08173 whole entry, looked up): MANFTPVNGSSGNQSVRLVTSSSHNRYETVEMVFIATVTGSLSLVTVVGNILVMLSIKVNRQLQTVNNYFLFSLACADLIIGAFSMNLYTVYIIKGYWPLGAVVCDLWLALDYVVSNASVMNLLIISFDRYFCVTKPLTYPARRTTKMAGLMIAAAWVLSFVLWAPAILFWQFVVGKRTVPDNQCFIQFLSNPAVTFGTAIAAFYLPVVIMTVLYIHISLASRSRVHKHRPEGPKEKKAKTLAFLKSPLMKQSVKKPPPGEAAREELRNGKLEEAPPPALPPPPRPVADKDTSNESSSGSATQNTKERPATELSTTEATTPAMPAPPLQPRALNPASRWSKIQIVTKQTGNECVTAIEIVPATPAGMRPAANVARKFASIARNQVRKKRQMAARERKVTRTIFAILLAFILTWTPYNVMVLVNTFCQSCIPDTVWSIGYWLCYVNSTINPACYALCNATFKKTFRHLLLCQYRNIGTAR
Voltage-gated potassium channel subunit beta-2 (Rattus norvegicus), sequence (P62483 whole entry, looked up): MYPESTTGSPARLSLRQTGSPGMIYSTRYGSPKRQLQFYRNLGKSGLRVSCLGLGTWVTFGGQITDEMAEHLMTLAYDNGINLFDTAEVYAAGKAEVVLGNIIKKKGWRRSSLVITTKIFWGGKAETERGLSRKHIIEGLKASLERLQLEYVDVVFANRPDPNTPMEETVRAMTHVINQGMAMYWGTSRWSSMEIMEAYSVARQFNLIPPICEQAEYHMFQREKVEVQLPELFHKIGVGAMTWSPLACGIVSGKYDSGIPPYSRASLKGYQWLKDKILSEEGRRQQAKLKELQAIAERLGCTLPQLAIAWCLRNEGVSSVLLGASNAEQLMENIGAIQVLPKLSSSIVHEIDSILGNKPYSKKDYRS

As for `O=C(CSC1=NC(=O)C(Cc2ccccc2)C(=O)N1)NC1CCCCC1` (centres undefined), in experiment [1], the cell count amounted to 605. The inhibition in experiment [1] is -9.8% (inactive); in experiment [3], -11.4% (inactive); in experiment [7], -10.2% (inactive); in experiment [8] it was -11.1% (inactive). Besides, in experiment [2], the inhibition of aggregation was -13.9% (inactive). The nuclei count in experiment [2] worked out at 104%; in experiment [3] it was 108%. Moreover, the fluorescence slope was -0.558 (inactive) in experiment [4] and 0.0034 (inactive) in experiment [6]. In addition, the NADPH fluorescence slope in experiment [5] is -6.8e-05 (inactive).

As to `COc1ccc(N(CC(=O)NC2CCCC2)C(=O)Cn2nnc(-c3ccc(C)cc3)n2)cc1`, in experiment [1], the cell count turned out to be 465. For the same compound, the inhibition in experiment [1] is -3.9% (inactive); in experiment [3] it was -65.7% (inactive); in experiment [7], -14.1% (inactive); in experiment [8] it was 0.19% (inactive). Moreover, the inhibition of aggregation in experiment [2] is 8.3% (inactive). For the same compound, the figures for the nuclei count in experiment [2] and in experiment [3] were 90.6% and 106%, respectively. Also, the figures for the fluorescence slope in experiment [4] and in experiment [6] were -0.587 (inactive) and 0.00452 (inactive), respectively. In addition, in experiment [5], the NADPH fluorescence slope is 8e-06 (inactive).

Regarding `COc1ccc(OC)c(C2=NOC(C(=O)Nc3cccnc3)C2)c1` (centres undefined), the cell count in experiment [1] was determined as 738. Further, the inhibition is -14.3% (inactive) in experiment [1], -31.9% (inactive) in experiment [3], 4.03% (inactive) in experiment [7] and 2.04% (inactive) in experiment [8]. The inhibition of aggregation in experiment [2] is -1.9% (inactive). For the same compound, the values for the nuclei count in experiment [2] and in experiment [3] were 100% and 93%, respectively. In addition, the fluorescence slope in experiment [4] is -0.561 (inactive); in experiment [6] it was 0.00522 (inactive). Moreover, the NADPH fluorescence slope in experiment [5] was 5.2e-07 (inactive).

In the case of `Fc1c(F)c(F)c(CSc2nc3ccccc3[nH]2)c(F)c1F`, the cell count in experiment [1] was found to be 423. Also, the inhibition was 0% (inactive) in experiment [1], -40.6% (inactive) in experiment [3], -6.35% (inactive) in experiment [7] and -46.6% (inactive) in experiment [8]. In addition, the inhibition of aggregation in experiment [2] was 28.9% (inactive). Further, the values for the nuclei count in experiment [2] and in experiment [3] were 82.8% and 86.2%, respectively. Further, the fluorescence slope is -0.562 (inactive) in experiment [4] and 0.0075 (inactive) in experiment [6]. For the same compound, in experiment [5], the NADPH fluorescence slope is -3.7e-05 (inactive).

Consider `CCCCNC(=O)OC(C)CNC(=O)Oc1cccc(C)c1` (centres undefined), for which, in experiment [1], the cell count came out at 482. In addition, the inhibition in experiment [1] was 7.6% (inactive); in experiment [3], 41.7% (inactive); in experiment [7] it was 22.3% (inactive); in experiment [8], 15.6% (inactive). Moreover, the inhibition of aggregation in experiment [2] was 13.4% (inactive). Also, the nuclei count came to 92.7% in experiment [2] and 74.5% in experiment [3]. For the same compound, the fluorescence slope in experiment [4] is -0.471 (inactive); in experiment [6] it was 0.00498 (inactive). For the same compound, the NADPH fluorescence slope in experiment [5] is -2.9e-05 (inactive).

With `CCc1nnc(NC(=O)CSc2nc3ccccc3s2)s1`, in experiment [1], the cell count is 604. Also, the inhibition was 7.1% (inactive) in experiment [1], -44% (inactive) in experiment [3], 11.9% (inactive) in experiment [7] and 12.6% (inactive) in experiment [8]. In addition, the inhibition of aggregation in experiment [2] is -5.7% (inactive). Further, the nuclei count came out at 100% in experiment [2] and 112% in experiment [3]. The values for the fluorescence slope in experiment [4] and in experiment [6] were -0.472 (inactive) and 0.00516 (inactive), respectively. Also, in experiment [5], the NADPH fluorescence slope was -5.3e-05 (inactive).

As to `CC(Oc1ccc2oc(-c3ccccc3)c(C(=O)O)c2c1)C(=O)O` (centres undefined), the cell count in experiment [1] came to 371. Further, the inhibition is 10.6% (inactive) in experiment [1], 27.6% (inactive) in experiment [3], 7.55% (inactive) in experiment [7] and 16.2% (inactive) in experiment [8]. The inhibition of aggregation in experiment [2] was 9% (inactive). The nuclei count was found to be 104% in experiment [2] and 89.9% in experiment [3]. Moreover, the fluorescence slope in experiment [4] is -0.158 (inactive); in experiment [6], 0.00531 (inactive). Further, the NADPH fluorescence slope in experiment [5] was -5.4e-05 (inactive).

As for `COc1ccc(-n2cc(-c3ccccc3)c3c(N4CCN(CCO)CC4)ncnc32)cc1`, the cell count in experiment [1] came to 568. Also, the inhibition in experiment [1] is -26.5% (inactive); in experiment [3] it was -29.3% (inactive); in experiment [7], 13.2% (inactive); in experiment [8], 25.2% (inactive). Besides, in experiment [2], the inhibition of aggregation was 3.6% (inactive). Besides, the nuclei count in experiment [2] is 102%; in experiment [3], 99.1%. Further, the fluorescence slope in experiment [4] is -0.519 (inactive); in experiment [6] it was 0.003 (inactive). Besides, in experiment [5], the NADPH fluorescence slope was -6.1e-07 (inactive).

For the compound `COc1ccc(-c2nc(N)nc(C)c2Oc2ccccc2Br)c(O)c1`, in experiment [1], the cell count turned out to be 382. Moreover, the inhibition was 6.9% (inactive) in experiment [1], -64.3% (inactive) in experiment [3], 10.9% (inactive) in experiment [7] and 53% (active) in experiment [8]. In addition, the inhibition of aggregation in experiment [2] was -14% (inactive). Besides, the nuclei count in experiment [2] was 100%; in experiment [3], 85.6%. Further, the fluorescence slope in experiment [4] was -0.496 (inactive); in experiment [6], 0.00571 (inactive). Also, the NADPH fluorescence slope in experiment [5] was 6e-05 (inactive).

`Oc1cccc2ccc(Nc3ccccn3)nc12`: the cell count in experiment [1] was 583. The inhibition in experiment [1] is -9.7% (inactive); in experiment [3], 11.4% (inactive); in experiment [7] it was 11% (inactive); in experiment [8], 97.5% (active). The inhibition of aggregation in experiment [2] is -24.8% (inactive). In addition, the nuclei count was 82.5% in experiment [2] and 99.8% in experiment [3]. Besides, the fluorescence slope in experiment [4] is -0.563 (inactive); in experiment [6], 0.0033 (inactive). Besides, the NADPH fluorescence slope in experiment [5] was -3.9e-05 (inactive).

In the case of `Cc1ccc(NCc2nnc(SCC(=O)N3CCCCC3)n2CC2CCCO2)c(C)c1` (centres undefined), the cell count in experiment [1] was 484. The inhibition in experiment [1] is 3.6% (inactive); in experiment [3], -63.1% (inactive); in experiment [7], 20.5% (inactive); in experiment [8], 25.6% (inactive). In experiment [2], the inhibition of aggregation was -7.9% (inactive). In addition, the nuclei count in experiment [2] was 95.1%; in experiment [3] it was 109%. The fluorescence slope was -0.534 (inactive) in experiment [4] and 0.00508 (inactive) in experiment [6]. In experiment [5], the NADPH fluorescence slope was -1.9e-05 (inactive).

`Cc1ccc(-c2nn(C)c(=O)c3ccccc23)cc1S(=O)(=O)N1CCOCC1`: the cell count in experiment [1] was determined as 595. The inhibition is -10.5% (inactive) in experiment [1], -64.2% (inactive) in experiment [3], 8.97% (inactive) in experiment [7] and 30.3% (inactive) in experiment [8]. In addition, the inhibition of aggregation in experiment [2] was -24.4% (inactive). The nuclei count in experiment [2] turned out to be 101%; in experiment [3], 102%. Also, the fluorescence slope in experiment [4] was -0.511 (inactive); in experiment [6], 0.0045 (inactive). In experiment [5], the NADPH fluorescence slope was -2.7e-05 (inactive).

On to `CCn1cc(C(=O)NCC2COc3ccccc3O2)c2cc(OC)c(OC)cc2c1=O` (centres undefined), for which, in experiment [1], the cell count amounted to 481. The inhibition in experiment [1] was -29.9% (inactive); in experiment [3], -124% (inactive); in experiment [7], 11.8% (inactive); in experiment [8], -1.62% (inactive). Besides, the inhibition of aggregation in experiment [2] was -6.2% (inactive). Further, the results for the nuclei count in experiment [2] and in experiment [3] were 101% and 116%, respectively. Besides, the figures for the fluorescence slope in experiment [4] and in experiment [6] were -0.481 (inactive) and 0.00554 (inactive), respectively. For the same compound, in experiment [5], the NADPH fluorescence slope was -6.7e-05 (inactive).

Turning to `COc1cc2nc(C3CCC3)n(NC(=O)C3CCCC(OC)C3)c(=O)c2cc1OC` (centres undefined), in experiment [1], the cell count was determined as 609. Also, the inhibition in experiment [1] is -8.8% (inactive); in experiment [3], -30.3% (inactive); in experiment [7] it was 15.8% (inactive); in experiment [8], 9.02% (inactive). Further, the inhibition of aggregation in experiment [2] is -18% (inactive). Further, the nuclei count is 106% in experiment [2] and 107% in experiment [3]. For the same compound, the results for the fluorescence slope in experiment [4] and in experiment [6] were -0.266 (inactive) and 0.00583 (inactive), respectively. The NADPH fluorescence slope in experiment [5] is -1.2e-05 (inactive).

Usually inhibition stands for the relative decrease from the control value, in per cent.
